# Measured values published in PubChem BioAssay AID504788 (Broad Institute, 2011).
# Results filed as inconclusive are left out. Activity calls are given as the source filed them.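 The calls were made as follows: active = compound lowers the viability signal with a fitted half-maximal concentration within ten times the top dose, every run; inconclusive = runs disagree, poor fit, or flat partial inhibition; inactive = the rest.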
# Test system: HMLE_shECad viability, CellTiter-Glo luminescence, 72 h
# Experiment: growth inhibition of breast cancer stem-like cells, dose response, cell-based, HMLE_shECad, CellTiter-Glo luminescence, dry powder, set 7 (AID 504788)
# Conditions: not given
# How it was run: (§1)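 System: HMLE_shECad cells, E-cadherin knockdown, EMT-induced breast cancer stem cell model / Input: 2000 cells/well / Buffer or medium: serum-free CSC screening medium, 37 °C, 5% CO2 / Doses: 100 nL compound pinned into each well / Incubation: ≥4 h settling, then 70–74 h compound exposure, 37 °C / Technique: CellTiter-Glo luminescence, reagent diluted 1:3 in PBS, 12 min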
row,SMILES,AC50 [µM]
1,Cc1csc(NC(=O)c2ccc(COc3ncccc3F)o2)n1,22.7
2,O=C(/C=C/c1ccc(-c2ccccc2)nc1)NC1=NCCS1,29
3,Cc1csc(NC(=O)c2cccc(COc3cccc(F)c3)c2)n1,0.705
4,O=C(COc1c(Cl)cc(Cl)cc1Cl)N/N=C/c1ccc[nH]1,1.7
5,Cc1ccnc(NCc2cccc(C(=O)Nc3nc(C)cs3)c2)c1,17.7
6,Cc1csc(NC(=O)c2cccc(COc3cccc(Cl)c3)c2)n1,1.11
7,Cc1cccc(NCc2ccc(C(=O)Nc3nc(C)cs3)o2)n1,18
8,Cc1cccc(NCc2cccc(C(=O)Nc3nc(C)cs3)c2)n1,21.1
9,Cc1csc(NC(=O)COc2ccc(Cl)cc2Cl)n1,28.9
10,COc1cc(C(C)C)ccc1/C=C/C(=O)NC1=NCCS1,30.6
11,Cc1cccc(OCc2ccc(C(=O)Nc3nc(C)cs3)o2)n1,18.7
12,Cc1csc(NC(=O)c2ccc(COc3ccncc3)o2)n1,20
13,Cc1csc(NC(=O)c2ccc(COc3cccc(OC(F)(F)F)c3)o2)n1,0.895
14,Cc1csc(NC(=O)c2cccc(COc3ccccc3F)c2)n1,1.93
15,Cc1cccc(OCc2cccc(C(=O)Nc3nc(C)cs3)c2)c1,2.74
16,Cc1csc(NC(=O)c2cccc(CNc3ncccc3F)c2)n1,22.9
17,COc1cc([C@@H]2c3cc4c(cc3[C@@H](OC3OC5COC(C)OC5C(O)C3O)[C@H]3COC(=O)[C@H]23)OCO4)cc(OC)c1O (stereo not given in full),2.95
18,COc1cccc2c1C(=O)c1c(O)c3c(c(O)c1C2=O)C[C@@](O)(C(=O)CO)C[C@@H]3OC1C[C@H](N)[C@H](O)[C@H](C)O1 (stereo not given in full),0.053
19,CC(C)c1ccc(/C=C/C(=O)n2ccc(-c3ccc[nH]3)n2)cc1,15.6

# Test system: not listed separately
# Experiment: as above
# Conditions: HMLE_shECad viability, CellTiter-Glo luminescence, 72 h; at 19.5 µM (top of the series)
# How it was run: as §1
row,SMILES,"activity change, negative = inhibition"
1,Cc1cccc(/C=C/C(=O)NC2=NCCS2)c1,6.76% (inactive)
2,N#Cc1cccc(/C=C/C(=O)NC2=NCCS2)c1,0.158% (inactive)
3,COc1cc(OC(C)C)ccc1/C=C/C(=O)NC1=NCCS1,-1.34% (inactive)
4,CC(C)c1ccc(/C=C/C(=O)N2CC(F)(F)C2)cc1,-4.76% (inactive)
5,CCc1ccc(/C=C/C(=O)NC2=NCCS2)cn1,1.08% (inactive)
6,Cc1csc(NC(=O)c2ccc(COc3cccnc3)o2)n1,-5.96% (inactive)
7,c1c[nH]c(-c2ccn[nH]2)c1,5% (inactive)
8,O=C(COc1ccc(Cl)cc1Cl)n1ccc(-c2ccc[nH]2)n1,7.33% (inactive)
9,N#Cc1ccccc1/C=C/C(=O)NC1=NCCS1,-13.1% (inactive)
10,O=C(c1ccc(COc2ccccc2)o1)N1CC(F)(F)C1,1.55% (inactive)
11,CN(C)C(=N)N=C(N)N,6.34% (inactive)
12,O=C(COc1ccc(Cl)cc1Cl)N/N=C/c1ccccc1,3.46% (inactive)
13,O=C(c1ccc(COc2ccccc2)o1)n1ccc(-c2ccc[nH]2)n1,7.35% (inactive)
14,O=C(COc1ccc(Cl)cc1Cl)NC1=NCCS1,-3.83% (inactive)
15,O=C(O)COc1ccc(Cl)cc1Cl,-2.16% (inactive)
16,CC(C)c1ccc(C#CC(=O)NC2=NCCS2)cc1,-4.05% (inactive)
